ChEMBL document CHEMBL1909495, “Synthesis and kinetic testing of new inhibitors for a metallo-β-lactamase from Klebsiella pneumonia and Pseudomonas aeruginosa” (Eur J Med Chem, 2011)

Legend:
[1] = target: Beta-lactamase (Pseudomonas aeruginosa) (UniProt Q79MP6); assay: Inhibition of Pseudomonas aeruginosa metallo-beta-lactamase IMP-1 expressed in Escherichia coli BL21(DE3) using CENTA as substrate at 10 uM by spectrophotometric analysis
Summary of the method: (§1)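 Single-point screen with inhibitor at 10 µM against IMP-1 lacking the 21-residue signal peptide (2 nM final). Buffer was 50 mM HEPES pH 7.0 with 0.1 M NaCl, 100 µM ZnCl2 and BSA at 20 µg/mL. Substrate was CENTA at 70 µM. CENTA hydrolysis was followed by 4-nitrophenolate absorbance at 405 nm and reported as percent inhibition.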

Klebsiella pneumoniae [2] = assay: Inhibition of Klebsiella pneumoniae metallo-beta-lactamase IMP-1 expressed in Escherichia coli BL21(DE3) using CENTA as substrate at 10 uM by spectrophotometric analysis; summary of the method: as §1
Klebsiella pneumoniae [3] = assay: Competitive inhibition of Klebsiella pneumoniae metallo-beta-lactamase IMP-1 expressed in Escherichia coli BL21(DE3) using CENTA as substrate by spectrophotometric analysis
Summary of the method: (§2)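 IMP-1 lacking the first 21 signal-peptide residues, recombinantly expressed and purified, at 2 nM final. Buffer was 50 mM HEPES, 0.1 M NaCl, 100 µM ZnCl2, pH 7.0, with BSA at 20 µg/mL final. CENTA was varied from 5 to 70 µM final at three inhibitor concentrations. 4-Nitrophenolate release was read at 405 nm on a plate reader, and data were fitted by non-linear regression.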

[4] = target: Beta-lactamase (Pseudomonas aeruginosa) (UniProt Q79MP6); assay: Competitive inhibition of Pseudomonas aeruginosa metallo-beta-lactamase IMP-1 expressed in Escherichia coli BL21(DE3) using CENTA as substrate by spectrophotometric analysis; summary of the method: as §2
[5] = target: Beta-lactamase (Pseudomonas aeruginosa) (UniProt Q79MP6); assay: Uncompetitive inhibition of Pseudomonas aeruginosa metallo-beta-lactamase IMP-1 expressed in Escherichia coli BL21(DE3) using CENTA as substrate by spectrophotometric analysis; summary of the method: as §2
Klebsiella pneumoniae [6] = assay: Uncompetitive inhibition of Klebsiella pneumoniae metallo-beta-lactamase IMP-1 expressed in Escherichia coli BL21(DE3) using CENTA as substrate by spectrophotometric analysis; summary of the method: as §2

Sequence of Beta-lactamase (Pseudomonas aeruginosa) (Q79MP6 19-246 limits assumed): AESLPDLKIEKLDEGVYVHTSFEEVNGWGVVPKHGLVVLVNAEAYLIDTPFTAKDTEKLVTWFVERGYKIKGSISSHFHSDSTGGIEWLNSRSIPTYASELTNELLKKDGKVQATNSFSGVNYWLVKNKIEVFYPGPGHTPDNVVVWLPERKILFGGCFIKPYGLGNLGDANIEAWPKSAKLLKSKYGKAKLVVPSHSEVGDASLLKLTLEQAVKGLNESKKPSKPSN

Row | SMILES | inhibition [1] [%] | inhibition (Klebsiella pneumoniae [2]) [%] | Kic (Klebsiella pneumoniae [3]) [µM] | Kic [4] [µM] | Kiuc [5] [µM] | Kiuc (Klebsiella pneumoniae [6]) [µM]
1 | Cc1ccc(-n2cc(-c3ccccc3)c(C#N)c2N)cc1 | 0 | 0 | – | – | – | –
2 | COc1ccc(-n2cc(-c3ccccc3)c(C#N)c2N)cc1 | 0 | 0 | – | – | – | –
3 | Cc1ccc(-n2c(-c3ccccc3)c(-c3ccccc3)c3c(N/N=C/c4ccccc4)ncnc32)cc1 | 13 | 13 | 18 | 18 | – | –
4 | Cc1ccc(-n2c(-c3ccccc3)c(-c3ccccc3)c3c2ncn2cnnc32)cc1 | 4 | 4 | – | – | – | –
5 | Cc1ccc(-n2cc(-c3ccccc3)c3c(O)ncnc32)cc1 | 0 | 0 | – | – | – | –
6 | Cc1ccc(-n2c(-c3ccccc3)c(-c3ccccc3)c3c2ncn2c(=S)[nH]nc32)cc1 | 14 | 14 | 15 | 15 | – | –
7 | COc1ccc(-n2c3c(c(-c4ccccc4)c2-c2ccccc2)C(=C(C#N)C#N)NC=N3)cc1 | 17 | 17 | 29 | 29 | 225 | 225
8 | Cc1ccc(-n2cc(-c3ccccc3)c3c(Cl)ncnc32)cc1 | 9 | 9 | 33 | 33 | 106 | 106
9 | Cc1ccc(-n2c(-c3ccccc3)c(-c3ccccc3)c3c2ncn2c(C)nnc32)cc1 | 7 | 7 | – | – | – | –
10 | Cc1ccc(-n2c(-c3ccccc3)c(-c3ccccc3)c3c(Cl)ncnc32)cc1 | 10 | 10 | 19 | 19 | 112 | 112
11 | COc1ccc(-n2c(-c3ccccc3)c(-c3ccccc3)c3c(Cl)ncnc32)cc1 | 15 | 15 | 12 | 12 | 182 | 182
